In the library only some 5.7% were active in any assay of this set; here they are far more common.
Beta apoptosis = inhibitors of cytokine-induced beta cell apoptosis, primary screen, luminescence | INS-1E cytokine-induced death, ATP luminescence, 48 h; percent of positive-control rescue, neutral wells zero | protection from apoptosis, % (no concentration beside the values) | hit rate 0.8% among 300,000 | AID 435005, 2010;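 active = Every replicate reaches about 75%, or at least half do and their mean reaches it too, limit read from the data; inconclusive = At least half of replicates reach the limit but their mean does not; inactive = Under half of replicates reach the limit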;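 also: 0% = cytokine-treated negative control wells and 100% = positive control rescue; higher means more ATP so stronger rescue from cytokine killing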
CSC inhib = cancer stem cell viability inhibitors, primary screen, luminescence | cancer stem cell-like cells viability | inhibition, % at 7.5 µM | hit rate 1.1% among 300,000 | AID 2717, 2010; in the data active = inhibition above about 75%; inconclusive = no clear call, values can overlap the other calls; tested in HMLE shEcad cells
Mdm2 MdmX PPI = inhibitors of human Mdm2-MdmX association, primary screen, cell-based, luminescence, split luciferase, SaOS-2, uHTS | Protein Mdm4 (Homo sapiens) + E3 ubiquitin-protein ligase Mdm2 (Homo sapiens), … | SaOS-2 split-luciferase Mdm2/MdmX complementation | inhibition, % at 8 µM | hit rate 3% among 330,000 | AID 485346, 2010;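 active = inhibition of at least 50% at 8 µM in the primary screen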
Target sequence (O15151 whole entry, looked up): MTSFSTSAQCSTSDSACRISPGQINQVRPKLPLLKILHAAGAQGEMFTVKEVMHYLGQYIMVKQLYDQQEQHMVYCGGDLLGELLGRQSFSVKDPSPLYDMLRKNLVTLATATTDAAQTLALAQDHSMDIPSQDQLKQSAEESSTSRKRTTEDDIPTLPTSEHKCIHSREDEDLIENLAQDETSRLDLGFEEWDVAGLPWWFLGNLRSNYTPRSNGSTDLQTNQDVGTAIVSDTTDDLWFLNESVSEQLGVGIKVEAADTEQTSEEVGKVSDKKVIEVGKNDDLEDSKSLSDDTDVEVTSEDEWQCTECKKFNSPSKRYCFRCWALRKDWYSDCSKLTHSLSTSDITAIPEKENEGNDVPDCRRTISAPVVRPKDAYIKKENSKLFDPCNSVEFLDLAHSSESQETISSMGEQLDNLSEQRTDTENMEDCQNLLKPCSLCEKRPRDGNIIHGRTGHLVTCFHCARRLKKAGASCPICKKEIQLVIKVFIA
Target sequence (Q00987 whole entry, looked up): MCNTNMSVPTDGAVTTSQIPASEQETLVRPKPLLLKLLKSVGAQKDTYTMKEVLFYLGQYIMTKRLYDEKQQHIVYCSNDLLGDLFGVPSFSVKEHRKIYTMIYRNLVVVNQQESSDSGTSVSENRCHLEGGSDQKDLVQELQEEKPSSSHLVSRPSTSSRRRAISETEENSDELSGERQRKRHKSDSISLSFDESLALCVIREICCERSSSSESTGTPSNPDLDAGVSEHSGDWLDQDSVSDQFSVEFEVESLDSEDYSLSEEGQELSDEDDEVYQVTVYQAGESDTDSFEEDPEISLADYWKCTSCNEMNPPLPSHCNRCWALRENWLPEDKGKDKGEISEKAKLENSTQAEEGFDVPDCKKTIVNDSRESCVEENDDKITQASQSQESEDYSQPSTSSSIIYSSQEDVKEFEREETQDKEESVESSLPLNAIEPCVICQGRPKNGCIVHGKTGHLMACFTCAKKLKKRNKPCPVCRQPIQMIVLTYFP
SKKanGAS inh = S. pyogenes SKKanGAS growth inhibitors in kanamycin, primary screen, streptokinase expression inhibitor project, SKKanGAS strain, BacTiter-Glo luminescence | 6 h | inhibition, % at 7.5 µM | hit rate 1.3% among 300,000 | AID 1662, 2009;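 active = mean replicate score, as percent of positive control median, at least 50; inconclusive = mean below 50 but one replicate at or above 50; inactive = mean and every replicate below 50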;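 also: strain carries kanamycin resistance gene driven by streptokinase promoter and grows in 40 µg/ml kanamycin; loss of luminescence reflects streptokinase promoter inhibition or plain growth inhibition; 0% = median of DMSO wells and 100% = positive control at its reference dose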
Calb FLC = C. albicans growth inhibition with fluconazole, primary screen, CaCi-2 strain, Alamar Blue fluorescence; C. albicans CaCi-2 (fluconazole-resistant clinical isolate) + fluconazole, 48 h; growth inhibition, % (test concentration not listed); hit rate 0.57% among 300,000; AID 1979, 2009;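 active = growth inhibition above about 58% in most replicates, limit read from the data, passing the limit was not always enough; inconclusive = exactly half the replicates above a set limit; inactive = most replicates below a set limit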;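 also: all wells also contain fluconazole at 8 µg/ml as a sub-toxic cotreatment; 0% = median of DMSO wells and 100% = median of geldanamycin control wells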
T cruzi inh = inhibitors of intracellular T. cruzi growth, primary screen, luminescence, NIH3T3 host cells | T. cruzi beta-gal in NIH3T3, 90 h | inhibition, % (no concentration beside the values) | hit rate 1.4% among 300,000 | AID 1885, 2009;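 active = mean inhibition across valid replicates above about 55%, limit read from the data; inconclusive = mean below that limit but half or more replicates reach it; inactive = mean below it, under half of replicates reach it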;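 also: signal also drops with host cell toxicity which is not excluded here; 0% = plate median of DMSO wells and 100% = zero luminescence signal; higher percent means less beta-gal luminescence so fewer parasites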
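compound dosing = single 50 nL compound addition per well in DMSO | material = NIH/3T3 host cells with β-galactosidase reporter T. cruzi | input = 5,000 host fibroblasts per well | timing = ≥90 h infection period, 3 h prior cell attachment | read-out basis = percent inhibition of parasite-derived β-gal signal | detection = GalScreen β-gal luminescence, detergent lysis, 60 min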
Numbers without * were called inactive; u = inconclusive; x = no result shown.

SMILES	Beta apoptosis	CSC inhib	Mdm2 MdmX PPI	SKKanGAS inh	Calb FLC	T cruzi inh
CC(NC=C1C(=O)OC(C)(C)OC1=O)C(=O)O (configuration not stated)	-4	-17	4	-4	25	55*
CC1CCN(c2c(NCC3CCC(C(=O)NCCCc4ccccc4)CC3)c(=O)c2=O)CC1 (configuration not stated)	2	4	-12	2	6	-8
CN1C(=O)C2(Nc3ccccc3-c3nc4ccccc4n32)c2ccccc21 (configuration not stated)	-8	-20	48	-8	1	17
COc1ccc(/C(C)=N/NC2=NCCN2)cc1Cl	8	2	21	-3	17	37
O=C1CC(N2CCSCC2)C(=O)N1c1cccc(Cl)c1 (configuration not stated)	-9	-16	-3	5	28	-12
O=C(CSc1ccc2nnc(CCNC(=O)c3ccccc3)n2n1)Nc1ccc(F)cc1F	-3	-23	20	1	-1	4
CCCOc1ccc(C(=O)NC(=S)NNC(=O)c2c(-c3ccccc3)noc2C)cc1	17	31	33	100*	-1	-36
CC(C)N(CCNC(=O)c1nn(Cc2ccccc2)c(=O)c2ccccc12)C(C)C	9	5	25	1	0	55*
COc1ccc(-c2nn(-c3ccccc3)cc2CN(C)CCn2ccnc2C)c(F)c1	2	11	-19	6	0	11
Cc1cc(O)c(NC(=S)NC(=O)c2ccc(-c3ccc(Cl)cc3)o2)cc1C	0	5	26	92*	31	-8
CCOC(=O)C1C(=O)Oc2ccc3ccccc3c2C1C1CCOC1=O (configuration not stated)	-1	-14	0	-3	20	0
O=C(O)c1ccc2ncc(NC(=O)c3ccc(F)cc3)c(=O)n2c1	2	-10	14	-6	1	5
CCC(C)n1cnc2c(c1=O)c1nc3ccccc3nc1n2Cc1ccc(OC)cc1 (configuration not stated)	-2	4	8	17	98*	40
CC(C)CNC(=S)NC(=O)c1ccc(F)cc1	7	4	-9	-1	36	3
Cc1cc(OCC(=O)Nc2sc3c(c2C#N)CC(C)(C)NC3(C)C)c(C(C)C)cc1Cl	7	56	47	10	-3	51
O=C(NCc1ccccc1)C1=C[C@H](c2csc3ccccc23)C[C@H](OCCCCO)O1	75*	16	44	17	-8	27
Cc1ccnc(NC(=O)c2cc([N+](=O)[O-])cc([N+](=O)[O-])c2)c1	-5	-5	0	-2	38	60*
CC(C)NC(=O)CN(Cc1ccc(F)cc1)C(=O)CCC(=O)Nc1nccs1	-9	-10	6	-1	-5	0
Cc1ccc(C(=O)Cn2c(NCCO)nc3ccccc32)cc1	-1	-8	-5	-1	-3	-4
CCN(C(=O)CSc1nc(C)c(C)c(C)n1)C1CCS(=O)(=O)C1 (configuration not stated)	0	-20	0	x	x	x
Cc1[nH]n(-c2ccccc2)c(=O)c1C(=O)c1ccccc1	-5	-1	1	-5	x	-10
Cc1ccc(CNC(=O)C2CCCN(S(=O)(=O)c3ccc(-n4cnnn4)cc3)C2)cc1 (configuration not stated)	3	x	32	5	5	-1
Cc1c(C(C)C)c(=O)n(-c2ccc(S(=O)(=O)NCc3ccccc3)cc2)n1C	105*	0	23	-10	11	-43
COc1ccc(N2CCN(c3nc(Nc4ccc(C)c(F)c4)nc(N4CCCC4)n3)CC2)cc1	33	17	-4	22	-7	68*
COc1cc(C(=O)OCc2csc(CC(=O)Nc3ccccc3C)n2)ccc1OCC(C)C	x	x	9	x	x	x
SMILES	Beta apoptosis	CSC inhib	Mdm2 MdmX PPI	SKKanGAS inh	Calb FLC	T cruzi inh
COC(=O)C[C@H]1c2cc(C(F)(F)F)ccc2S(=O)(=O)N1Cc1ccccc1	-1	14	-3	1	-2	-9
CCOC(=O)c1ccc(Oc2ccc(C(F)(F)F)cn2)cc1	-1	10	13	8	23	0
O=C(Nc1nnc(-c2ccco2)o1)c1cccc(Cl)c1	-4	19	28	88*	87*	52
NC(=S)N/N=C/c1ccc(C23CC4CC(CC(C4)C2)C3)cc1	77*	113*	46	100*	-2	77*
OCCNc1nc(Nc2cc(Cl)ccc2OC2CCCC2)nc(N2CCCC2)n1	-3	60	49	68*	27	43
COc1cccc(CNS(=O)(=O)c2c(C(=O)N3CCCCCC3)c(C)n(C)c2C)c1	-16	4	-6	-1	0	7
CC(=O)c1ccccc1NC(=O)c1ccc2c(c1)NC(=O)C(C)S2 (configuration not stated)	4	4	-37	-1	-7	17
CCC(=O)N1CCN(c2cc(N3CCN(C)CC3)c(F)cc2[N+](=O)[O-])CC1	-8	3	8	-3	0	69*
COc1ccccc1CN1CCN(Cc2nc(Cc3ccccc3)no2)CC1	-4	-5	-9	2	-15	63*
C=CCn1cnnc1SCC(=O)Nc1cccnc1Cl	x	x	0	x	x	x
CCc1nn(CCCC(=O)NCc2ccccc2C)c(=O)c2cc3occc3n12	4	-5	11	-2	0	6
CCCOc1ccc(N2C(=O)CC(N(CCc3ccc(OC)cc3)C(=O)c3ccccc3)C2=O)cc1 (configuration not stated)	5	-2	15	3	-2	22
COc1ccc(O)c(C(=O)CC(=O)c2ccccc2)c1	0	3	-181	8	14	-1
Cc1cc(C)cc(-n2nnnc2SCC(=O)Nc2nc(-c3ccc(F)cc3)cs2)c1	5	0	43	-4	0	14
CCOc1ccc(S(=O)(=O)N2CCOCC2)cc1NC(=O)CSCc1c(C)noc1C	3	x	5	-4	11	3
CC(C)CCNC(=O)C1(O)c2ccccc2NC(=O)N1c1ccc(Cl)cc1 (configuration not stated)	3	-6	7	-3	-2	6
C[C@]12CCC(O)CC1CCC1C2CC[C@]2(C)C(c3cc(C(F)(F)F)n[nH]3)CCC12 (some centres not stated)	19	112*	29	106*	11	9
Cc1ccc(NC(=O)c2cc(N3C(=O)C=CC3=O)ccc2N2CCOCC2)cc1Cl	-5	74	x	61*	8	55*
O=C(CNC(=S)N(Cc1ccccc1)Cc1cccnc1)NC1CCCCC1	2	-10	-14	10	2	64*
O=C(CNc1ccccc1F)N/N=C/C1CC=CCC1 (configuration not stated)	-1	-18	28	x	123*	x
Cc1ccccc1S(=O)c1ccccc1C(=O)O (configuration not stated)	-4	-13	-1	-11	-1	x
CC1=CC(C)(C)Nc2ccccc21	-2	-12	1	8	6	75*
COc1ccc(S(=O)(=O)N2CCOCC2)cc1NC(=O)COC(=O)CC1CC2CCC1C2 (configuration not stated)	-5	12	3	x	x	x

Screens deposited in PubChem by several laboratories.
